How the values were obtained:
[1] = Enzymatic stability in rat hepatic homogenates; assay type: in vitro ADME; conditions: Sprague-Dawley, liver homogenate
Method in brief: (§1)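 Matrices from Sprague-Dawley rats: plasma from orbital blood stored at −80 °C, and liver or intestine washed in saline, homogenised on ice at 1:3 tissue:saline, with cold-centrifuged supernatant used. Test compound at 80 µg/ml, shaken at 37 °C, sampled 0–48 h. Samples were quenched with methanol (1:3), vortexed 2 min and centrifuged 13 000 rpm for 10 min. Supernatant was analysed by HPLC.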

[2] = Chemical stability in different pH hydrochloride and phosphate buffers at 37 °C; assay type: physicochemical; conditions: for half-life at 80 µg/ml: hydrochloride or phosphate buffer (PBS); for T1/2: pH 6.8, 37 °C, 80 µg/ml
Method in brief: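 Test compound at 80 µg/ml in pH 1.2, 6.8 or 7.4 solution, shaken at 37 °C. Samples were taken at 0, 0.083, 0.25, 0.5, 1, 2, 4, 8, 12, 24 and 48 h. Each sample was centrifuged at 13 000 rpm for 10 min and quantified by HPLC.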

[3] = Enzymatic stability in rat intestinal homogenates; assay type: in vitro ADME; conditions: Sprague-Dawley, intestinal homogenate
Method in brief: as §1

[4] = Enzymatic stability in rat plasma; assay type: in vitro ADME; conditions: Sprague-Dawley
Method in brief: as §1

[5] = tested on: Caco-2 cells; assay: In vitro cytotoxicity; assay type: cell-based; conditions: for IC50: Homo sapiens, Caco-2, 48 h, read-out: IC50 Caco-2; for IC50 in Caco-2 cells, fold greater than 5-FU: MTT, 48 h
Method in brief: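 Caco-2 cells seeded at 5 × 10^3 per well and grown 24 h. Cells were exposed to a concentration gradient of test compound for 48 h. Medium was replaced with 20% MTT medium for 4 h at 37 °C, then formazan was dissolved in DMSO for 15 min. Absorbance was read at 490 nm and IC50 calculated.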

[6] = In situ single-pass intestinal perfusion study; assay type: in vivo, Sprague-Dawley (SD) rats; conditions: for absorption rate constant (Ka), fold higher than 5-FU / apparent permeability coefficient (Papp), fold higher than 5-FU: colon, 0.5 mM, rat
Method in brief: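 Sprague-Dawley rats (220–240 g) were anaesthetised with 20% urethane, and ileum and colon segments were cannulated. Segments were pre-perfused with blank MES buffer for 20 min, then with test compound at 0.5 mM in MES buffer. Inlet and outlet perfusate were collected and weighed at set times. Samples were methanol-precipitated (1:3) and analysed by HPLC. Ka and Papp were derived from concentrations, volumes, segment radius and length, and flow rate.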

[7] = tested on: Caco-2 cells; assay: Caco-2 cell uptake study; assay type: cell-based; conditions: for Uptake in untreated cells (without butyric acid induction): cells without induction vs butyric acid-treated; for Caco-2 uptake, fold higher than 5-FU: drug concentration 1 mM, uptake time 10 min, butyric acid-induced cells
Method in brief: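 Caco-2 cells seeded in 24-well plates at 1 × 10^4 per well and grown 15 d. Medium was switched to butyric acid-containing medium on day 7 to induce MCT1. Uptake ran at 37 °C at set times and concentrations, with or without inhibitor at 2.5 mM. Cells were washed three times with cold PBS, collected in water and sonicated. Drug was measured by UPLC-MS/MS and normalised to BCA protein.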

[8] = tested on: Caco-2 monolayer; assay: Caco-2 cell permeability; assay type: in vitro ADME; conditions: AP → BL transport
Method in brief: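 Caco-2 cells seeded on Transwell inserts at 1 × 10^4 per well. After the first week, medium contained butyric acid up to 21 d, and monolayers with TEER above 300 Ω cm2 were used. Monolayers were washed with 37 °C HBSS and equilibrated for 30 min. Drug was added apically with HBSS basolaterally. BL was sampled with replacement at 5–120 min, with or without inhibitor (2.5 mM). Samples were analysed by UPLC-MS/MS and Papp calculated.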

[9] = tested on: Kunming mice; assay: In vivo safety evaluation; conditions: 40 mg/kg intragastrically, 7 d continuous
Method in brief: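 Male Kunming mice (18–22 g), nine in 3 groups, received PBS, 5-FU or test compound intragastrically at 40 mg/kg for 7 consecutive days. Duodenum, jejunum, ileum and colon (plus major organs) were fixed in 10% formalin, then embedded, dewaxed, stained and examined microscopically.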

[10] = In vivo pharmacokinetics; parameters: species or system Sprague-Dawley rats; conditions: 8 mg/kg
Method in brief: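 Male Sprague-Dawley rats (200–220 g), 5 per group. Oral dosing was 20 mg/kg 5-FU equivalent; one group received 5-FU iv at 8 mg/kg for absolute bioavailability. Plasma was collected at set times. Samples were precipitated with methanol plus internal standard, dried under nitrogen at 37 °C and reconstituted in methanol:water 15:85. Prodrug and 5-FU were measured together by UPLC-MS/MS (C18, water/acetonitrile gradient, MRM).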

[11] = male, Sprague-Dawley, rat, plasma, iv

| half-life at 80 µg/ml [1] [h] | half-life at 80 µg/ml ([2]; pH 1.2) [h] | half-life at 80 µg/ml ([2]; pH 7.4) [h] | T1/2 [2] | half-life at 80 µg/ml [3] [h] | half-life at 80 µg/ml [4] [h] | absorption rate constant (Ka), fold higher than 5-FU [6] [fold] | apparent permeability coefficient (Papp), fold higher than 5-FU [6] [fold] | Uptake in untreated cells (without butyric acid induction) [7] | Caco-2 uptake, fold higher than 5-FU [7] [fold] | membrane permeability AP → BL, fold greater than 5-FU [8] [fold] | Ka and Papp values on co-incubating with quercetin (MCT1 inhibitor) ([6]; in situ perfusion with quercetin) | Fabs ([10]; i.v., rat (reference)) [%] | Cmax [10, 11] [ng/mL] | Tmax [10, 11] [min] | half-life [10, 11] [h] | SMILES | IC50 [5] [µM] | IC50 in Caco-2 cells, fold greater than 5-FU [5] [fold] | Intestinal histology (duodenum, jejunum, ileum, colon; H&E) [9] | Systemic histology (heart, liver, spleen, lung, kidney; H&E) [9] |
| --- | --- | --- | --- | --- | --- | --- | --- | --- | --- | --- | --- | --- | --- | --- | --- | --- | --- | --- | --- | --- |
| < 0.25 | 36.8 ± 2.3 | 152 ± 13.1 | No hydrolysis | 1.2 ± 0.1 | 15.3 ± 1.1 | 3.8 | 3.3 | significantly decreased | 5.5 | 13.1 |  |  |  |  |  | O=C(O)CCCCCCC(=O)OCn1cc(F)c(=O)[nH]c1=O [OA-5-FU, octanedioic acid mono-(5-fluoro-2,4-dioxo-3,4-dihydro-2H-pyrimidin-1-ylmethyl) ester] | 317.7 ± 1.1 | 4.1 | No significant toxicity |  |
| 9.7 ± 3 | 38.3 ± 0.1 | 143 ± 36.8 | No hydrolysis | 3.4 ± 0.2 | 19.7 ± 5.1 | 1.1 | 1.1 | significantly decreased | 2.2 | 8.5 | significantly decreased |  |  |  |  | O=C(O)CCCCC(=O)OCn1cc(F)c(=O)[nH]c1=O [HDA-5-FU, Hexanedioic acid mono-(5-fluoro-2,4-dioxo-3,4-dihydro-2H-pyrimidin-1-ylmethyl) ester] | 500.8 ± 1.32 | 6.4 |  |  |
|  |  |  |  |  |  |  |  |  |  |  |  | 100 | 11200 | 4.8 | 0.29 ± 0.06 | O=c1[nH]cc(F)c(=O)[nH]1 [5-FU, 5-Fluorouracil] | 77.8 ± 1.11 |  | inflammatory cell infiltration occurred in the duodenum, jejunum and ileum tissues | the liver cells were wrinkled, the nuclei were pyknotic |

Reference: publication PMC7032090 (Asian Journal of Pharmaceutical Sciences, 2019)
